In ChEMBL document CHEMBL1132203, “Synthesis and biological properties of novel pyridinioalkanoyl thiolesters (PATE) as anti-HIV-1 agents that target the viral nucleocapsid protein zinc fingers” (J Med Chem, 1999):

How the values were obtained:
[1] = system: Human immunodeficiency virus 1; assay: Effective antiviral concentration against HIV-1 infected CEM-SS cells; assay type: functional, organism-based; details: Human immunodeficiency virus 1, CEM-SS
How it was run: (§1)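 CEM-SS cells infected with HIV-1 RF at MOI 0.01, scored by XTT dye-reduction cytoprotection. EC50 is the concentration giving 50% protection of infected cells. IC50 is the concentration causing 50% cytotoxicity (growth inhibition). High test concentration 316 μM.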

[2] = system: Human immunodeficiency virus 1; assay: Antiviral activity against HIV-1 infected CEM-SS cells was determined in XTT cytoprotection assay; assay type: functional, organism-based; details: Human immunodeficiency virus 1, CEM-SS; how it was run: as §1
[3] = system: Human immunodeficiency virus 1; assay: Nucleocapsid p7 protein (NCp7) zinc finger domain reactivity was measured by Trp37 fluorescence assay expressed as the average decrease in relative fluorescence units over 30 min; assay type: functional
How it was run: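 Recombinant HIV-1 NCp7 (pET3A construct expressed in E. coli BL21); intrinsic fluorescence of Trp37 in the C-terminal zinc finger monitored over 30 min after compound addition. Value is the mean fall in relative fluorescence units per minute across 30 min, taken as a readout of Zn ejection. Dithiane or DIBA-1 served as reference. Where glutathione pretreatment was used, 2 mM compound was held 2 h at 37 °C with 2–8 M excess reduced glutathione, then diluted 40-fold to 50 μM final compound.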

Row | Structure (SMILES) | EC50 [1] [µM] | IC50 [2] [µM] | Activity [3] [RFU min-1]
1 | Cc1cc(C)nc(NS(=O)(=O)c2ccc(NC(=O)c3ccccc3SSc3ccccc3C(=O)Nc3ccc(S(=O)(=O)Nc4nc(C)cc(C)n4)cc3)cc2)n1 | 1.6 | 32.2 | 
2 | O=C(CCCCBr)Sc1ccccc1C(=O)Nc1ccc(S(=O)(=O)c2ccc(NS(=O)(=O)Cc3ccccc3[N+](=O)[O-])cc2)cc1 |  | > 316 | 1.9
3 | CC(=O)NS(=O)(=O)c1ccc(NC(=O)c2ccccc2NC(=O)CCCC[n+]2ccccc2)cc1.[Br-] |  | > 316 | 2.6
4 | NS(=O)(=O)c1ccc(CNC(=O)c2ccccc2SSc2ccccc2C(=O)NCc2ccc(S(N)(=O)=O)cc2)cc1 | 0.33 | 19.4 | 3.3
5 | O=c1c2ccccc2sn1-c1ccc(S(=O)(=O)c2ccc(NS(=O)(=O)Cc3ccccc3[N+](=O)[O-])cc2)cc1 | 3.2 | 59.5 | 2
6 | NS(=O)(=O)c1ccc(CNC(=O)c2ccccc2SC(=O)CCCC[n+]2ccccc2)cc1.[Br-] | 1.1 | 55 | 1.4
7 | COc1cc(NS(=O)(=O)c2ccc(NC(=O)c3ccccc3SSc3ccccc3C(=O)Nc3ccc(S(=O)(=O)Nc4cc(OC)nc(OC)n4)cc3)cc2)nc(OC)n1 | 2.1 | 52.5 | 
8 | CC(=O)NS(=O)(=O)c1ccc(NC(=O)c2ccccc2NC(=O)CCl)cc1 |  | 202 | 0.3
9 | CC(=O)NS(=O)(=O)c1ccc(NC(=O)c2ccccc2NC(=O)CCCl)cc1 |  | > 316 | 2
10 | O=C(Nc1ccc(S(=O)(=O)c2ccc(NC(=O)c3ccccc3SSc3ccccc3C(=O)Nc3ccc(S(=O)(=O)c4ccc(NC(=O)c5cccs5)cc4)cc3)cc2)cc1)c1cccs1 | 12.2 | 190 | 
11 | O=C(Nc1ccc(S(=O)(=O)c2ccc(NS(=O)(=O)Cc3ccccc3[N+](=O)[O-])cc2)cc1)c1ccccc1SSc1ccccc1C(=O)Nc1ccc(S(=O)(=O)c2ccc(NS(=O)(=O)Cc3ccccc3[N+](=O)[O-])cc2)cc1 | 12.3 | > 316 | 1.5
12 | CC(=O)Nc1ccc(S(=O)(=O)Nc2ccc(S(=O)(=O)c3ccc(NC(=O)c4ccccc4SSc4ccccc4C(=O)Nc4ccc(S(=O)(=O)c5ccc(NS(=O)(=O)c6ccc(NC(C)=O)cc6)cc5)cc4)cc3)cc2)cc1 | 1 | 12.7 | 5.9
13 | O=C(NS(=O)(=O)c1ccc(NC(=O)c2ccccc2SSc2ccccc2C(=O)Nc2ccc(S(=O)(=O)NC(=O)c3ccccc3)cc2)cc1)c1ccccc1 | 3.8 | 54.1 | 
14 | CC(=O)Nc1ccc(S(=O)(=O)c2ccc(NC(=O)c3ccccc3SC(=O)CCCC[n+]3ccccc3)cc2)cc1.[Br-] | 4.6 | 288 | 1.7
15 | CC(=O)NS(=O)(=O)c1ccc(NC(=O)c2ccccc2SC(=O)CCCl)cc1 | 4.2 | 62 | 9.2
16 | Cc1noc(NS(=O)(=O)c2ccc(NC(=O)c3ccccc3SSc3ccccc3C(=O)Nc3ccc(S(=O)(=O)Nc4onc(C)c4C)cc3)cc2)c1C | 2.5 | 44.2 | 
17 | NS(=O)(=O)c1ccc(CCNC(=O)c2ccccc2SSc2ccccc2C(=O)NCCc2ccc(S(N)(=O)=O)cc2)cc1 | 0.41 | 52.8 | 2.7

Row | Structure (SMILES) | EC50 [1] [µM] | IC50 [2] [µM] | Activity [3] [RFU min-1]
18 | O=C(Nc1ccc(S(=O)(=O)Nc2ccccn2)cc1)c1ccccc1SSc1ccccc1C(=O)Nc1ccc(S(=O)(=O)Nc2ccccn2)cc1 | 1.1 | 17.8 | 
19 | O=C(Nc1ccc(S(=O)(=O)Nc2ccnn2-c2ccccc2)cc1)c1ccccc1SSc1ccccc1C(=O)Nc1ccc(S(=O)(=O)Nc2ccnn2-c2ccccc2)cc1 | 0.33 | 19.5 | 
20 | O=C(Nc1ccc(S(=O)(=O)Nc2ccc(Cl)nn2)cc1)c1ccccc1SSc1ccccc1C(=O)Nc1ccc(S(=O)(=O)Nc2ccc(Cl)nn2)cc1 | 2.9 | 18.3 | 
21 | Cc1cc(NS(=O)(=O)c2ccc(NC(=O)c3ccccc3SSc3ccccc3C(=O)Nc3ccc(S(=O)(=O)Nc4cc(C)nc(C)n4)cc3)cc2)nc(C)n1 | 1.9 | 18.2 | 
22 | O=C(Nc1ccc(S(=O)(=O)Nc2cnc3ccccc3n2)cc1)c1ccccc1SSc1ccccc1C(=O)Nc1ccc(S(=O)(=O)Nc2cnc3ccccc3n2)cc1 | 0.72 | 22.2 | 
23 | COc1ccc(NS(=O)(=O)c2ccc(NC(=O)c3ccccc3SSc3ccccc3C(=O)Nc3ccc(S(=O)(=O)Nc4ccc(OC)nn4)cc3)cc2)nn1 | 4.2 | 53.8 | 
24 | NS(=O)(=O)c1ccc(NS(=O)(=O)c2ccc(NC(=O)c3ccccc3SSc3ccccc3C(=O)Nc3ccc(S(=O)(=O)Nc4ccc(S(N)(=O)=O)cc4)cc3)cc2)cc1 | 2.3 | 43 | 
25 | O=C(Nc1ccc(S(=O)(=O)Nc2ncccn2)cc1)c1ccccc1SSc1ccccc1C(=O)Nc1ccc(S(=O)(=O)Nc2ncccn2)cc1 | 2 | 46.4 | 
26 | COc1cc(NS(=O)(=O)c2ccc(NC(=O)c3ccccc3SSc3ccccc3C(=O)Nc3ccc(S(=O)(=O)Nc4cc(OC)ncn4)cc3)cc2)ncn1 | 1.6 | 46.5 | 
27 | Cc1ccnc(NS(=O)(=O)c2ccc(NC(=O)c3ccccc3SSc3ccccc3C(=O)Nc3ccc(S(=O)(=O)Nc4nccc(C)n4)cc3)cc2)n1 | 4.2 | 56.7 | 
28 | O=c1c2ccccc2sn1-c1ccc(S(=O)(=O)c2ccc([N+](=O)[O-])cc2)cc1 |  | > 316 | 4.1
29 | Cc1nc(NS(=O)(=O)c2ccc(NC(=O)c3ccccc3SSc3ccccc3C(=O)Nc3ccc(S(=O)(=O)Nc4nc(C)c(C)o4)cc3)cc2)oc1C | 2.4 | 46.4 | 
30 | CC(=O)NS(=O)(=O)c1ccc(NC(=O)c2ccccc2SC(=O)c2ccccc2)cc1 | 2.6 | 45.7 | 2.2
31 | O=C(Nc1ccc(S(=O)(=O)c2ccc(NC(=O)c3ccccc3SSc3ccccc3C(=O)Nc3ccc(S(=O)(=O)c4ccc(NC(=O)c5cc([N+](=O)[O-])cc([N+](=O)[O-])c5)cc4)cc3)cc2)cc1)c1cc([N+](=O)[O-])cc([N+](=O)[O-])c1 | 240 | > 316 | 1.6
32 | NS(=O)(=O)c1ccc(-n2sc3ccccc3c2=O)cc1 |  | 16.2 | 
33 | COc1cnc(NS(=O)(=O)c2ccc(NC(=O)c3ccccc3SSc3ccccc3C(=O)Nc3ccc(S(=O)(=O)Nc4ncc(OC)cn4)cc3)cc2)nc1 | 2.1 | 55.5 | 
34 | CC(=O)NS(=O)(=O)c1ccc(NC(=O)c2ccccc2SC(C)=O)cc1 | 2.8 | 56.7 | 4.2

Now from value to compound, other results behind:

Row | EC50 [1] [µM] | Structure (SMILES) | IC50 [2] [µM] | Activity [3] [RFU min-1]
35 | 17.8 | COc1cnc(NS(=O)(=O)c2ccc(-n3sc4ccccc4c3=O)cc2)nc1 | 57.6 | 
36 | 1.9 | Cc1cc(NS(=O)(=O)c2ccc(NC(=O)c3ccccc3SSc3ccccc3C(=O)Nc3ccc(S(=O)(=O)Nc4cc(C)on4)cc3)cc2)no1 | 27.6 | 
37 | 7.8 | Cc1nnc(NS(=O)(=O)c2ccc(-n3sc4ccccc4c3=O)cc2)s1 | 17.3 | 
38 | 12.8 | Cc1noc(NS(=O)(=O)c2ccc(-n3sc4ccccc4c3=O)cc2)c1C | 39 | 
39 | 12.6 | CC(=O)NS(=O)(=O)c1ccc(-n2sc3ccccc3c2=O)cc1 | 34 | 
40 | 1 | O=C(Nc1ccc(S(=O)(=O)Nc2nccs2)cc1)c1ccccc1SSc1ccccc1C(=O)Nc1ccc(S(=O)(=O)Nc2nccs2)cc1 | 18 | 
41 | 9.3 | O=C(NS(=O)(=O)c1ccc(-n2sc3ccccc3c2=O)cc1)c1ccccc1 | 49.5 | 
42 | 7.1 | O=c1c2ccccc2sn1-c1ccc(S(=O)(=O)Nc2ccc(Cl)nn2)cc1 | 19.2 | 
43 | 7.6 | COc1cc(NS(=O)(=O)c2ccc(-n3sc4ccccc4c3=O)cc2)nc(OC)n1 | 56.6 | 
44 | 9.2 | O=c1c2ccccc2sn1-c1ccc(S(=O)(=O)Nc2cnc3ccccc3n2)cc1 | 54.7 | 
45 | 6.5 | Cc1cc(NS(=O)(=O)c2ccc(-n3sc4ccccc4c3=O)cc2)nc(C)n1 | 39.7 | 
46 | 6.2 | NS(=O)(=O)c1ccc(NS(=O)(=O)c2ccc(-n3sc4ccccc4c3=O)cc2)cc1 | 18.1 | 
47 | 8.8 | Cc1ccnc(NS(=O)(=O)c2ccc(-n3sc4ccccc4c3=O)cc2)n1 | 57.4 | 
48 | 6.5 | O=c1c2ccccc2sn1-c1ccc(S(=O)(=O)Nc2ncccn2)cc1 | 50.8 | 
49 | 6.9 | Cc1cc(C)nc(NS(=O)(=O)c2ccc(-n3sc4ccccc4c3=O)cc2)n1 | 17.1 | 
50 | 1.5 | CC(=O)NS(=O)(=O)c1ccc(NC(=O)c2ccccc2SSc2ccccc2C(=O)Nc2ccc(S(=O)(=O)NC(C)=O)cc2)cc1 | > 200 | 
51 | 0.85 | NS(=O)(=O)c1ccc(NC(=O)c2ccccc2SSc2ccccc2C(=O)Nc2ccc(S(N)(=O)=O)cc2)cc1 | 217 | 
52 | 3.4 | Cc1nnc(NS(=O)(=O)c2ccc(NC(=O)c3ccccc3SSc3ccccc3C(=O)Nc3ccc(S(=O)(=O)Nc4nnc(C)s4)cc3)cc2)s1 | 18.6 | 
53 | 111 | N=C(N)NS(=O)(=O)c1ccc(NC(=O)c2ccccc2SSc2ccccc2C(=O)Nc2ccc(S(=O)(=O)N=C(N)N)cc2)cc1 | > 316 | 
54 | 8.7 | Cc1cc(NS(=O)(=O)c2ccc(-n3sc4ccccc4c3=O)cc2)no1 | 54.6 | 
55 | 22.6 | COc1ccc(NS(=O)(=O)c2ccc(-n3sc4ccccc4c3=O)cc2)nn1 | 55.3 | 
